Consider one compound from ChEMBL document CHEMBL3808349, “Antineoplastic Agents. 585. Isolation of Bridelia ferruginea Anticancer Podophyllotoxins and Synthesis of 4-Aza-podophyllotoxin Structural Modifications” (2016).

Type in all cases: functional
Assay [1] is described as follows: Growth inhibition of human BxPC3 cells measured after 48 hrs by sulforhodamine B assay. Particulars: BXPC-3, 48 h. The procedure, abridged:
(§1)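 Cells were seeded in RPMI1640 with 5% fetal bovine serum and incubated 24 h before serial dilutions of sample were added. After 48 h exposure, cells were fixed with trichloroacetic acid and stained with sulforhodamine B, and optical density was read by plate reader.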
A general note: The SRB assay estimates cell density from bound dye.

A further assay concerns P388. Briefly: Growth inhibition of mouse P388 cells measured after 48 hrs by sulforhodamine B assay. To be noted: P388, 48 h, read-out: ED50 (the source's name).
The test system of a further assay is MCF7. As to the kind of experiment: Growth inhibition of human MCF7 cells measured after 48 hrs by sulforhodamine B assay. To be noted: MCF7, 48 h. Put shortly: as §1
Assay [2] is described as follows: Growth inhibition of human DU145 cells measured after 48 hrs by sulforhodamine B assay. To be noted: DU-145, 48 h. Put shortly: as §1
Assay [3] can be described thus: Growth inhibition of human KM20L2 cells measured after 48 hrs by sulforhodamine B assay. Particulars: KM-20L2, 48 h. Put shortly: as §1
For the next assay, the system named is NCI-H460. As to the kind of experiment: Growth inhibition of human NCI-H460 cells measured after 48 hrs by sulforhodamine B assay. Particulars: NCI-H460, 48 h. Put shortly: as §1
The nature of assay [4]: Growth inhibition of human SF268 cells measured after 48 hrs by sulforhodamine B assay. To be noted: SF-268, 48 h. Put shortly: as §1

The structures appear in SMILES notation. ≈ marks a conversion by molar mass, not a printed value.

Broadly, the GI50 is the concentration at which growth is held to half of that of the control. A higher GI50 goes with lower sensitivity of the cells. For `COc1cc([C@@H]2c3cc4c(cc3C[C@H]3COC(=O)[C@@H]32)OCO4)cc(OC)c1OC` [DESOXYPODOPHYLLOTOXIN], the concentration for 50% growth inhibition (GI50) stood at 0.44 ng/mL (≈ 1.1 nM) in assay [1]; 2.7 ng/mL (≈ 6.78 nM) with MCF7; 1.7 ng/mL (≈ 4.27 nM) in assay [2]; 1.4 ng/mL (≈ 3.51 nM) in assay [3]; 1.8 ng/mL (≈ 4.52 nM) in the assay on NCI-H460; 0.56 ng/mL (≈ 1.41 nM) in assay [4]. In addition, in the assay with P388, the EC50 stood at 29 ng/mL (≈ 72.8 nM).
